Experimental data reported in ChEMBL document CHEMBL1949512, “RO4383596, an orally active KDR, FGFR, and PDGFR inhibitor: synthesis and biological evaluation” (Bioorg Med Chem, 2005).

Experiments:
[1] = Tmax in athymic nude mouse at 50 mg/kg, po; type: ADME, organism-based; parameters: dose 50 mg/kg, route oral; settings: in vivo
Outline: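 Athymic nude mice, single oral dose 50 mg/kg in 2% Klucel LF, 0.1% Tween 80 in water, 0.2 mL. Retro-orbital or terminal cardiac blood at 5, 15, 30 min and 1, 2, 4, 8, 16, 24 h; EDTA plasma by LC-MS/MS. Composite parameters; Tmax read from mean concentration–time profile.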

[2] = AUC in Wistar rat at 5 mg/kg, iv; type: ADME, organism-based; parameters: dose 5 mg/kg, route intravenous; settings: plasma
Outline: (§1)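 Wistar rats received one dose, either iv 5 mg/kg via femoral arterial catheter (2% DMA/10% PEG400/88% of 40% HPBCD) or po 50 mg/kg (2% Klucel LF/0.1% Tween 80). Blood came from an implanted jugular catheter, up to 24 h (iv) or 48 h (po), into EDTA. Plasma LC-MS/MS; individual non-compartmental parameters were averaged.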

[3] = AUC in athymic nude mouse at 10 mg/kg, iv; type: ADME, organism-based; parameters: dose 10 mg/kg, route intravenous; settings: plasma
Outline: (§2)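 Athymic nude mice received one dose, either iv 10 mg/kg in 2% DMA/10% PEG400/88% of 40% HPBCD in water, or po 50 mg/kg in 2% Klucel LF/0.1% Tween 80. Retro-orbital or terminal cardiac blood was drawn from 1 min (iv) or 5 min (po) to 24 h into EDTA. Plasma was analysed by LC-MS/MS. Composite parameters were obtained by non-compartmental analysis, with AUC extrapolated to infinity.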

[4] = Clearance in athymic nude mouse at 10 mg/kg, iv; type: ADME, organism-based; parameters: dose 10 mg/kg, route intravenous; settings: in vivo; outline: as §2
[5] = AUC in athymic nude mouse at 50 mg/kg, po; type: ADME, organism-based; parameters: dose 50 mg/kg, route oral; settings: plasma; outline: as §2
Mus musculus [6] = experiment: Antiangiogenic activity in C57/BL6 mouse cornea assessed as inhibition of bFGF-induced angiogenesis at 50 mg/kg, po bid for 5 days by corneal pocket assay relative to control; type: functional; settings: 120 h
Outline: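 bFGF-impregnated pellets were implanted in corneas of female C57/BL6 mice aged 5–7 weeks. Oral dosing twice daily began the same day for 5 days. The neovascularized area was quantitated against vehicle-treated animals (2% Klucel LF, 0.1% Tween 80 in water).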

[7] = Clearance in Wistar rat at 5 mg/kg, iv; type: ADME, organism-based; parameters: dose 5 mg/kg, route intravenous; settings: in vivo; outline: as §1
[8] = target: Mitogen-activated protein kinase 1 (Homo sapiens, UniProt P28482); experiment: Inhibition of ERK2 by IMAP assay
Mitogen-activated protein kinase 1, sequence (P28482 whole entry): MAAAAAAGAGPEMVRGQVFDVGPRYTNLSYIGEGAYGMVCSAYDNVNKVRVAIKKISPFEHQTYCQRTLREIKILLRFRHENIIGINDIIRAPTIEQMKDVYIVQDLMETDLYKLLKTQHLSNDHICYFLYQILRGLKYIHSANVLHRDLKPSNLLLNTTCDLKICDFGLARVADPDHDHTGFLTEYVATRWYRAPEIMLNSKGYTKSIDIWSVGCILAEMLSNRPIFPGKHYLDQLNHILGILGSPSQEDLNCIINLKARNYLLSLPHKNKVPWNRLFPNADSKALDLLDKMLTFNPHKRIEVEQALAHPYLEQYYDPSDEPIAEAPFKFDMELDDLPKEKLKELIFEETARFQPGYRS
Outline: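 IMAP fluorescence-polarization assay, in which phosphorylated fluorescent peptide substrates bind immobilized metal beads. Reactions ran at ATP three times Km.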

[9] = Cmax in C57/BL6 mouse at 25 mg/kg, po bid for 5 days; type: ADME, organism-based; parameters: dose 25 mg/kg, route oral; settings: in vivo
Outline: (§3)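 Female C57/BL6 mice were dosed orally twice daily for 5 days with a suspension in 2% Klucel LF/0.1% Tween 80 in water. Six mice per dose were split into two subgroups of three, each sampled at alternate time points. Retro-orbital blood was taken at 0, 1, 4 and 8 h post-dose into EDTA, and plasma was analysed by LC-MS/MS. Parameters come from mean concentrations; AUC0–8h by linear trapezoidal rule; Cmax and Tmax as observed.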

Ephrin type-B receptor 3 = target: T1, Ephrin type-B receptor 3 (Homo sapiens, UniProt P54753); experiment: Inhibition of EphB3
T1 sequence (P54753 whole entry): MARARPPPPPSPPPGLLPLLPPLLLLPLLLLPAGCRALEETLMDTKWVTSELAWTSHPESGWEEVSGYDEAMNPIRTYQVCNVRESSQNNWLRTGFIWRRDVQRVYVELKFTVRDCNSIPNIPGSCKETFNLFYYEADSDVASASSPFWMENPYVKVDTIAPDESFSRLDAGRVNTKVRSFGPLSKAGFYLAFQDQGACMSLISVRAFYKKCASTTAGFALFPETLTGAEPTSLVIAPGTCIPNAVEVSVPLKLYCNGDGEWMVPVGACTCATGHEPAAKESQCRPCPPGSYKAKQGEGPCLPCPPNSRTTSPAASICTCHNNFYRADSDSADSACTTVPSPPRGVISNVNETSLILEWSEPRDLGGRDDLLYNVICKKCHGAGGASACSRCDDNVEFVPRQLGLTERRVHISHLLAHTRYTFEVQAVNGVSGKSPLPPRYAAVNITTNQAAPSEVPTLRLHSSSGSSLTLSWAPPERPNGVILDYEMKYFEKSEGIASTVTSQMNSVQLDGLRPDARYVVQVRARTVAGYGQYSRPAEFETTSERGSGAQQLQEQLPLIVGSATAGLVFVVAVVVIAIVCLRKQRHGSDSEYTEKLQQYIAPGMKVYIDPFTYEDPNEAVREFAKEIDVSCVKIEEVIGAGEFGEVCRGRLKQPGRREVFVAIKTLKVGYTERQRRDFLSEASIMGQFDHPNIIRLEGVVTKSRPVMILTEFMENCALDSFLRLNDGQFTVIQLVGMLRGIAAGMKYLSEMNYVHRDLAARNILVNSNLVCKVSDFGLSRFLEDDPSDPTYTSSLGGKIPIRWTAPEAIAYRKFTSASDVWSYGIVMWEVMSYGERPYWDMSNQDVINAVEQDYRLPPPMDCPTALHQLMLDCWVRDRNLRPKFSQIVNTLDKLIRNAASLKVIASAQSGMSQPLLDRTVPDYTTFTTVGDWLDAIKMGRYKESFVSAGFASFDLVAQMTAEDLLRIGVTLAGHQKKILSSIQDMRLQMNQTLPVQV

[10] = target: Vascular endothelial growth factor receptor 2 (Homo sapiens, UniProt P35968); experiment: Inhibition of human recombinant EE-tagged intracellular domain of KDR using biotin-EEEEYFELVAKKKK as substrate by HTRF assay
Vascular endothelial growth factor receptor 2, sequence (P35968 whole entry, the tested form may be a part): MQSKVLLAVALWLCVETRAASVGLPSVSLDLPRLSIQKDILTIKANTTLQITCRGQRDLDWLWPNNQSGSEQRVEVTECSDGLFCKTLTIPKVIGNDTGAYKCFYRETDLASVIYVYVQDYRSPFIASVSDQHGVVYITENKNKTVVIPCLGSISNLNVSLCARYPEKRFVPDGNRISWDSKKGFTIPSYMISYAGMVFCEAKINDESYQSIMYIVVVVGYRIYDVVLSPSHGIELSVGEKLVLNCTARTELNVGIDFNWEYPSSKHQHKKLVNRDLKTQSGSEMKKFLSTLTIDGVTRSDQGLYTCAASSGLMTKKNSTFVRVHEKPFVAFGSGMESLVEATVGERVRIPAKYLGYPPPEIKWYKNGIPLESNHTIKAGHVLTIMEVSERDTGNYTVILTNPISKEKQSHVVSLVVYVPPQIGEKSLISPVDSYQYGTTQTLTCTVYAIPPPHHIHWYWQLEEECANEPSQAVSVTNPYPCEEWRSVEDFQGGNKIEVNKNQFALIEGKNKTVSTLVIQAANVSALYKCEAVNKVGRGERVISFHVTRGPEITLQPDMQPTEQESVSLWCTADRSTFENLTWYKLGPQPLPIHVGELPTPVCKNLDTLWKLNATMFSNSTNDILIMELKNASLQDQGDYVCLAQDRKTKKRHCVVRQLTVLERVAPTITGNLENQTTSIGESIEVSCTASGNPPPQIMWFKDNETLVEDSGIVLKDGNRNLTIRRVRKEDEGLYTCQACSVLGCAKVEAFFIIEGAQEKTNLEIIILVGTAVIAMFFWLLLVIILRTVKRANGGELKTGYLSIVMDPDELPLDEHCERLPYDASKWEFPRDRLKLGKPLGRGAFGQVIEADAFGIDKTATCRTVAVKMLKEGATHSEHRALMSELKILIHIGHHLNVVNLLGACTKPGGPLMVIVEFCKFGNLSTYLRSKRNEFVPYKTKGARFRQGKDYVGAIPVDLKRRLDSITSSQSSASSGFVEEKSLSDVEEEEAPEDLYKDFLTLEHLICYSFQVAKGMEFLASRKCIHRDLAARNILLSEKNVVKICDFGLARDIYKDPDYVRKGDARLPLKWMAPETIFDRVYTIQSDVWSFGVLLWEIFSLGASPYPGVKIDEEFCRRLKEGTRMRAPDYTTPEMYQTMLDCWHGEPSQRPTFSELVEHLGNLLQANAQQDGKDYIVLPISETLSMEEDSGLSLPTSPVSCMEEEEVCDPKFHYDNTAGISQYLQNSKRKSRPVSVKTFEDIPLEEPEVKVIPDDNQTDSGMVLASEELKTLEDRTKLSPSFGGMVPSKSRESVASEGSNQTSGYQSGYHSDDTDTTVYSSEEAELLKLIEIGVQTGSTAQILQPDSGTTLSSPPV

[11] = Cmax in Wistar rat at 50 mg/kg, po; type: ADME, organism-based; parameters: dose 50 mg/kg, route oral; settings: in vivo; outline: as §1
[12] = AUC in C57/BL6 mouse at 50 mg/kg, po bid for 5 days; type: ADME, organism-based; parameters: dose 50 mg/kg, route oral; settings: plasma; outline: as §3
[13] = Cmax in C57/BL6 mouse at 100 mg/kg, po bid for 5 days; type: ADME, organism-based; parameters: dose 100 mg/kg, route oral; settings: in vivo; outline: as §3
[14] = Volume of distribution at steady state in athymic nude mouse at 10 mg/kg, iv; type: ADME, organism-based; parameters: dose 10 mg/kg, route intravenous; settings: in vivo, read-out: Vdss
Outline: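 Athymic nude mice given single 10 mg/kg iv dose in 2% DMA, 10% PEG400, 88% of 40% HPBCD in water, 0.2 mL. Blood at 1, 5, 15, 30 min and 1, 2, 4, 8, 16, 24 h; EDTA plasma, LC-MS/MS. Composite Vdss by non-compartmental analysis.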

HUVEC = experiment: Antiangiogenic activity in HUVEC assessed as inhibition of VEGF-induced cell proliferation; settings: Homo sapiens
[15] = Cmax in […] mouse at 100 mg/kg, po; type: ADME, organism-based; parameters: dose 100 mg/kg, route oral; settings: in vivo
Outline: (§4)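 A separate group of female mice received one 100 mg/kg oral dose. Median PK parameters were calculated for that cohort.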

Mus musculus [16] = experiment: Dose normalized AUC in C57/BL6 mouse at 100 mg/kg, po bid for 5 days; type: ADME, organism-based; parameters: dose 100 mg/kg, route oral; settings: in vivo, 120 h; outline: as §3
[17] = Half life in athymic nude mouse at 10 mg/kg, iv; type: ADME, organism-based; parameters: dose 10 mg/kg, route intravenous; settings: in vivo; outline: as §2
[18] = AUC in […] mouse at 100 mg/kg, po; type: ADME, organism-based; parameters: dose 100 mg/kg, route oral; settings: plasma; outline: as §4
Mus musculus [19] = experiment: Dose normalized AUC in C57/BL6 mouse at 25 mg/kg, po bid for 5 days; type: ADME, organism-based; parameters: dose 25 mg/kg, route oral; settings: in vivo, 120 h; outline: as §3

Tmax [1]: 0.25 h
AUC [2]: 4010 ng·h/mL
AUC [3]: 11100 ng·h/mL
clearance [4]: 15.1 mL/min/kg
AUC [5]: 51300 ng·h/mL
clearance [7]: 23.1 mL/min/kg
IC50 [8]: 3040 nM
Cmax [9]: 12000 ng/mL
IC50 (Ephrin type-B receptor 3): 1090 nM
IC50 [10]: 44 nM
Cmax [11]: 7180 ng/mL
AUC at 120 h [12]: 75500 ng·h/mL
Cmax [13]: 47700 ng/mL
Vd [14]: 1.9 L/kg
Cmax [15]: 37600 ng/mL
AUC/dose (Mus musculus [16]): 1458 ng·h/mL/mg/kg
half-life [17]: 3 h
AUC [18]: 146000 ng·h/mL
AUC/dose (Mus musculus [19]): 1199 ng·h/mL/mg/kg
Structure (SMILES): COc1ccc(N2Cc3cnc(Nc4ccccc4)nc3N([C@@H]3CC[C@@H](O)C3)C2=O)cc1 (racemic)
inhibition in vivo at 50 mg/kg (Mus musculus [6]): 80%
IC50 (HUVEC): 68 nM
